For assay [1], the system named is Enterococcus faecium. Put plainly: Antifolate activity against Streptococcus faecium ATCC 8043 assessed as growth inhibition. The assay is classed as functional, organism-based. To be noted: for IC50: read-out: I50.
Assay [2] has as its system Lacticaseibacillus casei. Description: Antifolate activity against Lactobacillus casei ATCC 7469 assessed as growth inhibition. The assay is classed as functional, organism-based.
Assay [3] addresses Dihydrofolate reductase (Lactobacillus casei) (UniProt P00381). Put plainly: Inhibition of Lactobacillus casei DHFR. To be noted: Lacticaseibacillus casei.
The test system of assay [4] is Lacticaseibacillus casei. Put plainly: Antifolate activity against Lactobacillus casei ATCC 7469 assessed as growth inhibition at 1.6 ug/ml. The assay is classed as functional, organism-based. The essentials: (§1)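 Bacterial growth was run in each organism's own assay medium by earlier-reported methods, with test agent at 1.6 μg/mL.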
The target in assay [5] is Dihydrofolate reductase (Lactobacillus casei) (UniProt P00381). Description: Activity of Lactobacillus casei DHFR. The note with it: Lacticaseibacillus casei. In a few lines:
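The 7,8-dihydro form of the test folate analogue replaced the natural substrate in the previously described L. casei DHFR assay medium.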

In assay [6] the target is T1, Thymidylate synthase (Lactobacillus casei) (UniProt P00469).
T1 sequence (whole entry): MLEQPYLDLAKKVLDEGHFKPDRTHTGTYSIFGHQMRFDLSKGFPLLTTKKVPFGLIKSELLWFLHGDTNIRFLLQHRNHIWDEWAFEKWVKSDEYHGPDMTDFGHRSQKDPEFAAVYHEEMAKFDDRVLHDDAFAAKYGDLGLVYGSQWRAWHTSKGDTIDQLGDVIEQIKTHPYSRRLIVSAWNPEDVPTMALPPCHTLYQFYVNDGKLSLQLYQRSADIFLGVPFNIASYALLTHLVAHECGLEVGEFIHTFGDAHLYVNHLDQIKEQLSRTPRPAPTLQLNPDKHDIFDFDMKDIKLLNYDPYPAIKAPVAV
Description: Inhibition of Lactobacillus casei thymidylate synthase. To be noted: Lacticaseibacillus casei.

Assay [7] deals with Enterococcus faecium. Put plainly: Antifolate activity against Streptococcus faecium ATCC 8043 assessed as growth inhibition at 1.6 ug/ml. The assay is classed as functional, organism-based. The essentials:
as §1

Converted amounts (≈) assume the structure as drawn. The source made the active and inactive calls. No cut-off for these calls is given here.

Chain of Dihydrofolate reductase (Lactobacillus casei) (P00381 whole entry): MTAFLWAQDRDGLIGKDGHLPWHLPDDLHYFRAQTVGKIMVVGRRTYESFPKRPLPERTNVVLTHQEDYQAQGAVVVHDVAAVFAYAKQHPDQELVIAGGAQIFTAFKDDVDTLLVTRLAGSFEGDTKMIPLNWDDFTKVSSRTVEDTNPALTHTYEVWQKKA

On to `COC(=O)c1ccc(SCCc2cnc3nc(N)[nH]c(=O)c3n2)cc1`, for which the “growth inhibition (GI)” value in the assay with Enterococcus faecium [1] and in the assay on Lacticaseibacillus casei [2] was “inactive” throughout.

`Nc1nc(=O)c2c([nH]1)NCC(CCNc1ccc(C(=O)N[C@@H](CCC(=O)O)C(=O)O)cc1)N2` (some centres not stated): in the assay with Enterococcus faecium [1], the IC50 was determined as 0.7 ng/mL (≈ 1.52 nM).

Consider `Nc1nc(=O)c2c([nH]1)NCC(CCSc1ccc(C(=O)N[C@@H](CCC(=O)O)C(=O)O)cc1)N2` (some centres not stated), for which the IC50 in the assay with Enterococcus faecium [1] was determined as 1.2 ng/mL (≈ 2.52 nM). Further, in the assay with Lacticaseibacillus casei [2], the I50 was 8 ×10⁻⁷ g/ml.

Take `Nc1nc2ncc(CCSc3ccc(C(=O)O)cc3)nc2c(=O)[nH]1`: the “growth inhibition (GI)” value with Enterococcus faecium [1] and in the assay on Lacticaseibacillus casei [2] was “inactive” each time.

Consider `Nc1nc(=O)c2nc(COc3ccc(C(=O)N[C@@H](CCC(=O)O)C(=O)O)cc3)cnc2[nH]1`, for which the “growth inhibition (GI)” value with Enterococcus faecium [1] and in the assay with Lacticaseibacillus casei [2] was “Active” in each case.

Regarding `Nc1nc(=O)c2nc(CSc3ccc(C(=O)N[C@@H](CCC(=O)O)C(=O)O)cc3)cnc2[nH]1`, the “growth inhibition (GI)” value with Enterococcus faecium [1] and in the assay on Lacticaseibacillus casei [2] was “Active” each time.

For the compound `Nc1nc(O)c2nc(CCSc3ccc(C(=O)N[C@@H](CCC(=O)O)C(=O)O)cc3)cnc2n1`, the inhibition result in assay [3] and in assay [6] was “inactive” in each case. Besides, the “growth inhibition (GI)” value in the assay on Lacticaseibacillus casei [4] and in the assay with Enterococcus faecium [7] was “inactive” each time. Further, in assay [5], the result was inactive.

For `Nc1nc(=O)c2c([nH]1)NCC(CCSc1ccc(C(=O)N[C@@H](CCC(=O)O)C(=O)O)cc1)=N2`, in assay [5], the outcome was Active.

(Values after ChEMBL document CHEMBL3244244, “Folate analogues altered in the C9-N10 bridge region: 11-thiohomofolic acid” (J Med Chem, 1979).)
